Assay results taken from ChEMBL document CHEMBL2021764, “2-Aminothiophenes as building blocks in heterocyclic synthesis: synthesis and antimicrobial evaluation of a new class of pyrido[1,2-a]thieno[3,2-e]pyrimidine, quinoline and pyridin-2-one derivatives” (2012).

Tests used:
Type in all cases: functional
[1] = test system: Bacillus subtilis; assay: Antibacterial activity against Bacillus subtilis 154921 at 1 mg/ml after 24 hrs by agar-well diffusion technique; settings: Bacillus subtilis, 154921, 24 h; read-out: DIZ
How it was run: (§1)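 Each bacterial strain (0.1 ml) was spread on nutrient agar, and 4 mm wells were cut with a sterile cork borer. Wells were loaded with test chemical at a final 1 mg ml^-1, then incubated at 37 °C for 24 h. Inhibition zone diameters around the wells were measured, averaged over 3 replicas.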

[2] = test system: Pseudomonas aeruginosa; assay: Antibacterial activity against Pseudomonas aeruginosa 155250A at 1 mg/ml after 24 hrs by agar-well diffusion technique; settings: read-out: DIZ; how it was run: as §1
[3] = test system: Candida albicans; assay: Antifungal activity against Candida albicans 155965 at 1 mg/ml after 48 hrs by agar-well diffusion technique; settings: Candida albicans, 155965, 48 h; read-out: DIZ
How it was run: (§2)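 Yeast (0.1 ml) was spread on potato dextrose agar, and 4 mm wells were cut with a sterile cork borer. Wells were loaded with test chemical at a final 1 mg ml^-1, then incubated at 25 °C for 48 h. Inhibition zones around the wells were measured, averaged over 3 replicas.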

[4] = test system: Escherichia coli; assay: Antibacterial activity against Escherichia coli 124300 at 1 mg/ml after 24 hrs by agar-well diffusion technique; settings: Escherichia coli, 124300, 24 h; read-out: DIZ; how it was run: as §1
[5] = test system: Serratia marcescens; assay: Antibacterial activity against Serratia marcescens 155449 at 1 mg/ml after 24 hrs by agar-well diffusion technique; settings: Serratia marcescens, 155449, 24 h; read-out: DIZ; how it was run: as §1
[6] = test system: Staphylococcus aureus; assay: Antibacterial activity against Staphylococcus aureus 155554A at 1 mg/ml after 24 hrs by agar-well diffusion technique; settings: read-out: DIZ; how it was run: as §1
[7] = test system: Saccharomyces cerevisiae; assay: Antifungal activity against Saccharomyces cerevisiae 156250 at 1 mg/ml after 48 hrs by agar-well diffusion technique; settings: Saccharomyces cerevisiae, 156250, 48 h; read-out: DIZ; how it was run: as §2

| SMILES | zone of inhibition at 1000 µg/mL [1] [mm] | zone of inhibition at 1000 µg/mL [2] [mm] | zone of inhibition at 1000 µg/mL [3] [mm] | zone of inhibition at 1000 µg/mL [4] [mm] | zone of inhibition at 1000 µg/mL [5] [mm] | zone of inhibition at 1000 µg/mL [6] [mm] | zone of inhibition at 1000 µg/mL [7] [mm] |
| --- | --- | --- | --- | --- | --- | --- | --- |
| N#Cc1c(-c2cccs2)c(C#N)c2[nH]c(=O)c3c(-c4ccccc4)csc3n2c1=N | 3.3 | 11.3 | 0 | 4 | 0 | 0 | 0 |
| Cc1ccc(-c2c(C#N)c(=N)n3c([nH]c(=O)c4c(-c5ccc(Cl)cc5)csc43)c2C#N)cc1 | 2 | 6 | 0 | 3.3 | 4 | 0 | 2 |
| N#Cc1c(-c2ccc([N+](=O)[O-])cc2)c(C#N)c2[nH]c(=O)c3c(-c4ccc(Cl)cc4)csc3n2c1=N | 4 | 6 | 2.6 | 5.3 | 4 | 0 | 1.3 |
| CCOC(=O)c1sc2c(c1C)c(=O)[nH]c1c(C#N)c(-c3ccc(Cl)cc3)c(C#N)c(=N)n12 | 2 | 6 | 0 | 8 | 4.6 | 0 | 0 |
| N#Cc1c(-c2ccc(Cl)cc2)csc1NC(=O)c1cc2ccccc2[nH]c1=O | 10.5 | 11 |  | 8 |  | 8 |  |
| N#Cc1c(-c2cccs2)c(C#N)c2[nH]c(=O)c3c(-c4ccc(Cl)cc4)csc3n2c1=N | 2 | 10.6 | 12 | 4 | 2.6 | 0 | 0 |
| N#Cc1cc(C#N)c2[nH]c(=O)c3c(-c4ccccc4)csc3n2c1=N | 2 | 9 | 2.6 | 4 | 6.6 | 0 | 1.3 |
| CCOC(=O)c1sc(NC(=O)CC#N)c(C#N)c1C | 7 |  | 0 | 7 |  |  | 0 |
| Cc1ccc(-c2c(C#N)c(=N)n3c([nH]c(=O)c4c(-c5ccccc5)csc43)c2C#N)cc1 | 2 | 6 | 0 | 2.6 | 3.3 | 0 | 0.7 |
| CCOC(=O)c1sc(NC(=O)/C(C#N)=N/Nc2ccccc2)c(C#N)c1C | 13 | 6 | 0 | 0 | 2.6 | 14 | 0 |
| N#Cc1c(-c2ccc(Cl)cc2)csc1N | 11 | 5 | 2.6 | 4 | 0 | 6.6 | 7 |
| CN(C)/C=C(\C#N)C(=O)Nc1scc(-c2ccc(Cl)cc2)c1C#N | 1 | 4 | 0 | 4 | 7 | 0 | 1.3 |
| CN(C)c1ccc(/C=C(\C#N)C(=O)Nc2scc(-c3ccc(Cl)cc3)c2C#N)cc1 | 3.6 | 6 | 0 | 2 | 2 | 0 | 0 |
| N#Cc1c(-c2ccccc2)csc1NC(=O)c1cn[nH]c1N | 2 | 6.6 | 4 | 2.6 | 0.7 | 0 | 2.6 |
| N#Cc1c(-c2ccccc2)c(C#N)c2[nH]c(=O)c3c(-c4ccccc4)csc3n2c1=N | 4 | 4 | 2 | 6.3 | 4.6 | 0 | 2.6 |
| COc1ccc(-c2c(C#N)c(=N)n3c([nH]c(=O)c4c(-c5ccccc5)csc43)c2C#N)cc1 | 2 | 14 | 0 | 3.3 | 2 | 0 | 0 |
| N#CCC(=O)Nc1scc(-c2ccccc2)c1C#N | 2 | 4 | 4 | 4 | 2 | 0 | 2.6 |
| N#Cc1c(-c2ccccc2)csc1N | 14.6 | 10.6 | 18 | 10.6 | 11.3 | 21 | 16 |
| N#Cc1c(-c2ccc([N+](=O)[O-])cc2)c(C#N)c2[nH]c(=O)c3c(-c4ccccc4)csc3n2c1=N | 2 |  | 0 | 4 | 4.6 | 0 | 0 |
| N#Cc1c(-c2ccccc2)c(C#N)c2[nH]c(=O)c3c(-c4ccc(Cl)cc4)csc3n2c1=N | 2 | 6 | 0 | 4 | 4 | 0 | 4 |
| N#Cc1c(-c2ccc(Cl)cc2)csc1NC(=O)c1cn[nH]c1N | 7.3 | 3.3 | 6.6 | 0 | 2 | 2 | 4 |
| N#Cc1c(-c2ccc(Cl)cc2)c(C#N)c2[nH]c(=O)c3c(-c4ccc(Cl)cc4)csc3n2c1=N | 3.3 | 7 | 0 | 4 | 2.6 | 0 | 0.7 |
| Cc1cccc(-c2ccc(C(=O)Nc3scc(-c4ccccc4)c3C#N)c(=O)[nH]2)n1 | 0 | 4 | 0 | 0 | 0 | 0 | 0 |
| N#CCC(=O)Nc1scc(-c2ccc(Cl)cc2)c1C#N | 4.6 | 4 | 0 | 4 | 1.3 | 0 | 3 |
| CN(C)/C=C(\C#N)C(=O)Nc1scc(-c2ccccc2)c1C#N | 1.6 | 10.8 | 4 | 4 | 3.3 | 0 | 1.3 |
| CN(C)c1ccc(/C=C(\C#N)C(=O)Nc2scc(-c3ccccc3)c2C#N)cc1 | 0 | 4 | 0 | 2 | 7.3 | 0 | 0 |
| COc1ccc(-c2c(C#N)c(=N)n3c([nH]c(=O)c4c(-c5ccc(Cl)cc5)csc43)c2C#N)cc1 | 2 | 13.1 | 0 | 4 | 4 | 0 | 0 |
| N#Cc1c(-c2ccc(Cl)cc2)c(C#N)c2[nH]c(=O)c3c(-c4ccccc4)csc3n2c1=N | 1.6 |  | 0 | 4.6 | 3.3 | 0 | 1.3 |
